The results in this text go back to ChEMBL document CHEMBL4627400, “Discovery of Dihydropyrrolo[1,2-a]pyrazin-3(4H)-one-Based Second-Generation GluN2C- and GluN2D-Selective Positive Allosteric Modulators (PAMs) of the N-Methyl-d-Aspartate (NMDA) Receptor” (J Med Chem, 2020).

By EC50 is commonly meant the concentration that produces a half-maximal response. A lower EC50 goes with a more potent agent. Broadly, the kinetic solubility is the concentration staying in solution when a stock, usually in DMSO, is diluted into the medium. As a reminder, the Cmax is the highest concentration seen after dosing.

Data set [1] has as its target Ionotropic glutamate receptor NMDA 1/2D (Rattus norvegicus) (UniProt P35439+Q62645). Kind of data set: Positive allosteric modulation of recombinant rat GluN1a/GluN2D receptor expressed in Xenopus laevis oocytes assessed as increase in glycine/L-glutamate-induced channel current at 30 uM by two-electrode voltage clamp method relative to control. The data set is classed as cell-based. The method, boiled down: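 Oocytes expressing rat GluN1/GluN2C or GluN2D, held at −40 mV in HEPES-buffered Ba2+ solution, pH 7.4, 23 °C. […] Current given as percent of agonist-alone response. […] Doubling concentration is the concentration giving 2-fold response; reported as […] log. 6–19 oocytes from 2–3 frogs.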
On the technique in general: Two-electrode voltage clamp is typically applied to oocytes expressing channels or transporters.

A short description of data set [2]: Drug level in C57Bl/6 mouse plasma at 10 mg/kg, ip measured at 0.25 hrs by LC/MS/MS analysis. The data set is classed as ADME, organism-based. The method, boiled down: (§1)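 Fed male mice, 6–8 weeks old, n = 15, 3 per time point. Dosed ip at 10 mg/kg (1 mg/mL) in 50% PEG400/water. […] Brain homogenized 1:4 in water. Samples acetonitrile-precipitated and quantified by LC-MS/MS with verapamil as internal standard.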

For data set [3], the target named is Glutamate NMDA receptor; Grin1/Grin2c (Rattus norvegicus, UniProt P35439+Q00961).
For data set [4], the target named is Glutamate NMDA receptor; Grin1/Grin2b (Rattus norvegicus, UniProt P35439+Q00960). Put plainly: Positive allosteric modulation of recombinant rat GluN1a/GluN2B receptor expressed in Xenopus laevis oocytes assessed as increase in glycine/L-glutamate-induced channel current at 10 to 30 uM by two-electrode voltage clamp method relative to control. It is filed as cell-based. The method, boiled down: (§2)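 TEVC at −40 mV, 23 °C, in 90 NaCl/1 KCl/0.5 BaCl/0.005 EDTA/10 HEPES (mM), pH 7.4. Oocytes expressed rat GluN1/GluN2A or GluN1/GluN2B. […] Some GluN2A oocytes were BAPTA-loaded. 4–17 oocytes from 1–3 frogs.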
Chain of Glutamate NMDA receptor; Grin1/Grin2b (Q00960 whole entry, other chains not shown): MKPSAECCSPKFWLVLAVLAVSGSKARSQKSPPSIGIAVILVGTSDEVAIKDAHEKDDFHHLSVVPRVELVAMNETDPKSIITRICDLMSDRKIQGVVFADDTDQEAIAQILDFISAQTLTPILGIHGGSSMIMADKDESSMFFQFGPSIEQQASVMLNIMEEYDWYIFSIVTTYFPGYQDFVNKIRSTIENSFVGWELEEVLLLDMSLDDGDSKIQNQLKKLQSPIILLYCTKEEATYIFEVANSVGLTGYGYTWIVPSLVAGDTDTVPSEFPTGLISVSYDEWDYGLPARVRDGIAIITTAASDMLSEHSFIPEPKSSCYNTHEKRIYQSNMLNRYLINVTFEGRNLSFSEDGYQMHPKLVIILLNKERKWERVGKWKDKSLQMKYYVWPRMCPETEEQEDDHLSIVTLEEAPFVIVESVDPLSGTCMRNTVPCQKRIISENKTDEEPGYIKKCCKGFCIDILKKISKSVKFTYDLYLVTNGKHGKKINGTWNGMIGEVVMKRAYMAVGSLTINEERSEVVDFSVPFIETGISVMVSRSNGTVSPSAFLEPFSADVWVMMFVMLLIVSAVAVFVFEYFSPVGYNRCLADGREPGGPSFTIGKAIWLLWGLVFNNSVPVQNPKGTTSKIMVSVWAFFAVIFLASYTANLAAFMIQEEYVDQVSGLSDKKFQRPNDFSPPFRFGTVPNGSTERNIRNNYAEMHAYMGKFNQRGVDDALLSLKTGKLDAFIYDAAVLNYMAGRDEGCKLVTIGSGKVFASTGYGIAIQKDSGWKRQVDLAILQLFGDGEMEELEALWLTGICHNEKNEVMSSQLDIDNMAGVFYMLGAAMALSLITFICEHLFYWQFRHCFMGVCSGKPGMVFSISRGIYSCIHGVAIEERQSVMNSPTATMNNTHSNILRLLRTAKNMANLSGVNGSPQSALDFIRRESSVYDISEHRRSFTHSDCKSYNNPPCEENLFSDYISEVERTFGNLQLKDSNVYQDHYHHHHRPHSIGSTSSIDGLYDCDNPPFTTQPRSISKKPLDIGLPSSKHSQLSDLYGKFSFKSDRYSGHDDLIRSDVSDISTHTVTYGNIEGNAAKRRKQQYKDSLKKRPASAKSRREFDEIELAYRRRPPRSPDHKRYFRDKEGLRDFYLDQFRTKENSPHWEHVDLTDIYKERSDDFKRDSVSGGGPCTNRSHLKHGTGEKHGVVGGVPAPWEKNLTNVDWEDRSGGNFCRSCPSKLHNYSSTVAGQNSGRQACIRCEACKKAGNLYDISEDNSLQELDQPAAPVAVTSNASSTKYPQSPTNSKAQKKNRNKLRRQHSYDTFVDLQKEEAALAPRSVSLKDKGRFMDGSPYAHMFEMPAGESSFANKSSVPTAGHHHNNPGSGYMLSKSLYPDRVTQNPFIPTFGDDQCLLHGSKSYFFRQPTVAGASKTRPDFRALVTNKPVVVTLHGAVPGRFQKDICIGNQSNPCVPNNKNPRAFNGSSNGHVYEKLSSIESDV

Data set [5] is described as follows: Drug level in C57Bl/6 mouse brain at 10 mg/kg, ip measured at 0.25 hrs by LC/MS/MS analysis. The data set is classed as ADME, organism-based. Conditions: read-out: Drug uptake; call rule not given here. The method, boiled down: as §1
The target in data set [6] is Ionotropic glutamate receptor NMDA 1/2D (Rattus norvegicus, UniProt P35439+Q62645).
A short description of data set [7]: Protein binding in rat plasma at 1 uM measured after 60 mins by equilibrium dialysis based LC/MS/MS analysis. As to conditions: read-out: PPB (converted). It is filed as ADME, cell-free. On the technique in general: In equilibrium dialysis only unbound substance equilibrates across the membrane.
Data set [8] can be described thus: Aqueous solubility of the compound at pH 7.4 after 30 mins by nephelometric analysis. It is filed as physicochemical. Conditions: buffer.
A short description of data set [9]: Cmax in C57Bl/6 mouse at 10 mg/kg, ip by LC/MS/MS analysis. The data set is classed as ADME, organism-based. More on the design: dose 10 mg/kg, route intraperitoneal. Conditions: in vivo. The method, boiled down:
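Male fed C57BL/6 mice, 6–8 weeks, given 10 mg/kg i.p. (1 mg/mL, 10 mL/kg) in 50% PEG400/water. […] Samples protein-precipitated with acetonitrile, brain homogenised 1:4 in water, quantified by LC-MS/MS with verapamil internal standard.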

In data set [10] the target is Glutamate NMDA receptor; Grin1/Grin2c (Rattus norvegicus) (UniProt P35439+Q00961). Kind of data set: Positive allosteric modulation of recombinant rat GluN1a/GluN2C receptor expressed in Xenopus laevis oocytes assessed as increase in glycine/L-glutamate-induced channel current at 30 uM by two-electrode voltage clamp method relative to control. It is filed as cell-based. The method, boiled down:
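Oocytes expressing rat GluN1/GluN2C or GluN2D, held at −40 mV in HEPES-buffered Ba2+ solution, pH 7.4, 23 °C. Current given as percent of agonist-alone response. Doubling concentration is the concentration giving 2-fold response; reported as […] log. 6–19 oocytes from 2–3 frogs.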

Data set [11] is described as follows: Half life in C57Bl/6 mouse at 10 mg/kg, ip by LC/MS/MS analysis. As to conditions: in vivo. The data set is classed as ADME, organism-based. The method, boiled down:
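Male, fed C57BL/6 mice (6–8 weeks) got a single i.p. dose of 10 mg/kg (1 mg/mL) in 50% PEG400/water. […] Brain was homogenized 1:4 in water. Samples were acetonitrile-precipitated and measured by LC-MS/MS against a verapamil internal standard. Brain:plasma was reported from AUClast.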

For data set [12], the target named is Glutamate NMDA receptor; Grin1/Grin2a (Rattus norvegicus, UniProt P35439+Q00959). Kind of data set: Positive allosteric modulation of recombinant rat GluN1a/GluN2A receptor expressed in Xenopus laevis oocytes assessed as increase in glycine/L-glutamate-induced channel current at 10 to 30 uM by two-electrode voltage clamp method relative to control. It is filed as cell-based. The method, boiled down:
as §2

Converted amounts (≈) assume the structure as drawn.

Chain of Glutamate NMDA receptor; Grin1/Grin2a (Q00959 whole entry, other chains not shown): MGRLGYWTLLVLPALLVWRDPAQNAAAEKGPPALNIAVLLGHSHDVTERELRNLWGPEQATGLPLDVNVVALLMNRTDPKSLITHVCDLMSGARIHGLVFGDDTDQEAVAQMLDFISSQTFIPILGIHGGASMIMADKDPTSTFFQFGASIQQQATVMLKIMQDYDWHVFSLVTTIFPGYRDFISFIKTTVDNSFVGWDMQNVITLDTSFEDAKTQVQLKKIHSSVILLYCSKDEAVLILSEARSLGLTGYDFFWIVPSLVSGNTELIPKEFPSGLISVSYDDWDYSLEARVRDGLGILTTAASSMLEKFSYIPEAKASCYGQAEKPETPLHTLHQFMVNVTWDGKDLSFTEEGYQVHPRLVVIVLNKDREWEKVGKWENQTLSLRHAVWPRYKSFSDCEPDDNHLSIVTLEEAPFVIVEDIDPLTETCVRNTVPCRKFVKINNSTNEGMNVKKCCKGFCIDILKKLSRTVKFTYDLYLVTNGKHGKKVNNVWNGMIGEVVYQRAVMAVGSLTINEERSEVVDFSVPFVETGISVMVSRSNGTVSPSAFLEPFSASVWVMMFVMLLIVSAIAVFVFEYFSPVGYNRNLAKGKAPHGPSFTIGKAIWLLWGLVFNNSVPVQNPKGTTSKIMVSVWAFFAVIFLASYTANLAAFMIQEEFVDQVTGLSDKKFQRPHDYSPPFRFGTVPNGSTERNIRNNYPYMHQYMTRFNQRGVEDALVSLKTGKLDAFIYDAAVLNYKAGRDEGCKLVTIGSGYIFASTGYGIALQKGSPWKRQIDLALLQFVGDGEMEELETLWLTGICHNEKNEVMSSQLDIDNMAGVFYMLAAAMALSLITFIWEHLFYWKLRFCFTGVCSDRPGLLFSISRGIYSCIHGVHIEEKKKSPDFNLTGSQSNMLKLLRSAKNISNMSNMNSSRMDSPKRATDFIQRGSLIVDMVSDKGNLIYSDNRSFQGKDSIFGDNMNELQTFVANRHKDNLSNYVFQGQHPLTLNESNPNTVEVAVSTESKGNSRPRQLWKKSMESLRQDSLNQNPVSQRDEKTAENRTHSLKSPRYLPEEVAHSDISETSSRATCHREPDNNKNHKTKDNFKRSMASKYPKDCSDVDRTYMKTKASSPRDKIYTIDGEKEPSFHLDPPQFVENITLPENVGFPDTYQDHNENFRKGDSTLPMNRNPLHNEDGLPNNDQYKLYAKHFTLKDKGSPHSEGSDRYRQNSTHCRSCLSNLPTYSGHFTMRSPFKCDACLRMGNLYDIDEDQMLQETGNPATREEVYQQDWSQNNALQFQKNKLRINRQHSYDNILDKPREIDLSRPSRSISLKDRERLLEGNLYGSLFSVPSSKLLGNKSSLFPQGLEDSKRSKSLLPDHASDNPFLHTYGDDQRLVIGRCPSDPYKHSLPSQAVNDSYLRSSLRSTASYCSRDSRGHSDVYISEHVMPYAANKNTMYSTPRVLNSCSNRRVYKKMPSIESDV

As to `COc1ccc(OCC2c3cccn3CC(=O)N2Cc2cccc(F)c2)cc1` (configuration not stated), the %max in data set [1] and in data set [10] was 350% in each case. In addition, the concentration at 0.25 h in [2] was 1830 nM; in [5] it was 2500 nM. The concentration giving a half-maximal response (EC50) in data set [3] and in data set [6] was 3.16 µM throughout. For the same compound, the Activity result in [4] and in data set [12] was “Not Active” in each case. The fraction unbound at 1 h, 1 µM in [7] was 0.013. Further, the kinetic solubility at 0.5 h in data set [8] was 74 µM (≈ 28.2 µg/mL). The maximum concentration (Cmax) in data set [9] worked out at 1830 nM. Moreover, in [11], the t1/2 worked out at 1.07 h.
